# Assay results gathered from unrelated publications.
Structure (SMILES),organism,assay,system,setting,quantity,value
Nc1nn2c(-c3ccco3)cc(-c3ccc(OCc4ccccc4)cc3)nc2c1N=Nc1ccc(F)cc1,Saccharomyces cerevisiae,"microbial killing, broth dilution",ATCC9763,,MFC,62.5 µg/mL
CNC(=S)NN=Cc1ccc(OC)cc1,Leishmania tropica,parasite growth,J774.A1,"72 h, intracellular, amastigote",IC50,22.7 µM
CCOC(=O)C1=C(CN2CCC(C(=O)Nc3cccc(B4OC(C)(C)C(C)(C)O4)c3)C2)NC(c2nccs2)=NC1c1ccc(F)cc1Br (stereo not drawn),Hepatitis B virus,"viral replication, inhibitor, qPCR",HepDES19,72 h,EC50,0.87 µM
COc1ccc(C2Oc3ccccc3C=C2[N+](=O)[O-])cc1 (stereo not drawn),Leishmania tropica,parasite growth,THP-1,"72 h, intracellular, amastigote",IC50,150 µg/mL
OC(Cn1cncn1)(Cn1cncn1)c1ccc(F)cc1F,Saccharomyces cerevisiae,"microbial growth, broth dilution",BY4742,48 h,MIC,8 µg/mL
Cc1ccc(N=Nc2c(N)nn3c(-c4ccc(C)cc4)cc(-c4ccc(OCc5ccccc5)cc4)nc23)cc1,Saccharomyces cerevisiae,"microbial killing, broth dilution",ATCC9763,,MFC,250 µg/mL
CCOC(=O)C1=C(CN2CCN(Cc3ccc(B(O)O)cc3)CC2)NC(c2nccs2)=NC1c1ccc(F)cc1Br (stereo not drawn),Hepatitis B virus,"viral replication, inhibitor, qPCR",HepDES19,72 h,EC50,0.97 µM
CNC(=S)NN=Cc1ccc(C)cc1,Leishmania tropica,parasite growth,J774.A1,"72 h, intracellular, amastigote",IC50,452 µM
O=[N+]([O-])C1=Cc2ccccc2OC1c1cccc(OCc2ccc([N+](=O)[O-])cc2)c1 (stereo not drawn),Leishmania tropica,parasite growth,THP-1,"72 h, intracellular, amastigote",IC50,144 µg/mL
CNC(=S)NN=Cc1ccc(F)cc1,Leishmania tropica,parasite growth,J774.A1,"72 h, intracellular, amastigote",IC50,762 µM
COc1ccc(N=Nc2c(N)nn3c(-c4ccc(Cl)cc4Cl)cc(-c4ccc(OCc5ccccc5)cc4)nc23)cc1,Saccharomyces cerevisiae,"microbial growth, broth dilution",ATCC9763,,MIC,125 µg/mL
CCOC(=O)C1=C(CN2CCN(Cc3cccc(B(O)O)c3)CC2)NC(c2nccs2)=NC1c1ccc(F)cc1Br (stereo not drawn),Hepatitis B virus,"viral replication, inhibitor, qPCR",HepDES19,72 h,EC50,1.27 µM
O=[N+]([O-])C1=Cc2ccccc2OC1c1ccccc1OCc1ccccc1Cl (stereo not drawn),Leishmania tropica,parasite growth,THP-1,"72 h, intracellular, amastigote",IC50,171 µg/mL
CCOC(=O)C1=C(CN2CCC(C(=O)Nc3ccccc3B3OC(C)(C)C(C)(C)O3)C2)NC(c2nccs2)=NC1c1ccc(F)cc1Br (stereo not drawn),Hepatitis B virus,"viral replication, inhibitor, qPCR",HepDES19,72 h,EC50,3.17 µM
CNC(=S)NN=Cc1ccc(OC)c(OC)c1,Leishmania tropica,"parasite growth, MTT",,"72 h, promastigote",IC50,258 µM
CC(=O)N1CCN(c2ccc(OCC3COC(Cn4ccnc4)(c4ccc(Cl)cc4Cl)O3)cc2)CC1 (stereo not drawn),Saccharomyces cerevisiae,"microbial growth, broth dilution",ATCC9763,,MIC,1.95 µg/mL
CNC(=S)NN=Cc1ccc([N+](=O)[O-])cc1,Leishmania tropica,"parasite growth, MTT",,"72 h, promastigote",IC50,240 µM
O=[N+]([O-])C1=Cc2ccccc2OC1c1ccc(Cl)cc1 (stereo not drawn),Leishmania tropica,parasite growth,THP-1,"72 h, intracellular, amastigote",IC50,155 µg/mL
Cc1ccc(-c2cc(-c3ccc(OCc4ccccc4)cc3)nc3c(N=Nc4ccc(F)cc4)c(N)nn23)cc1,Saccharomyces cerevisiae,"microbial growth, broth dilution",ATCC9763,,MIC,62.5 µg/mL
CCOC(=O)C1=C(CN2CCC[C@@H]2C(=O)Nc2ccc(B(O)O)cc2)NC(c2nccs2)=N[C@@H]1c1ccc(F)cc1Br,Hepatitis B virus,"viral replication, inhibitor, qPCR",HepDES19,72 h,EC50,3.93 µM
O=[N+]([O-])C1=Cc2ccccc2OC1c1ccc(F)cc1 (stereo not drawn),Leishmania tropica,parasite growth,THP-1,"72 h, intracellular, amastigote",IC50,147 µg/mL
C[C@@H]1[C@H](O)[C@@H](C)/C=C/C=C/C=C/C=C/C=C/C=C/C=C/[C@H](O[C@@H]2O[C@H](C)[C@@H](O)[C@H](N)[C@@H]2O)C[C@@H]2O[C@](O)(C[C@@H](O)C[C@@H](O)[C@H](O)CC[C@@H](O)C[C@@H](O)CC(=O)O[C@H]1C)C[C@H](O)[C@H]2C(=O)O,Saccharomyces cerevisiae,"microbial growth, broth dilution",BY4742,48 h,MIC,0.25 µg/mL
Cc1ccc(N=Nc2c(N)nn3c(-c4ccc(Cl)cc4Cl)cc(-c4ccc(OCc5ccccc5)cc4)nc23)cc1,Saccharomyces cerevisiae,"microbial killing, broth dilution",ATCC9763,,MFC,125 µg/mL
S=C(NN=Cc1ccc(Br)cc1)Nc1cccnc1,Leishmania tropica,parasite growth,J774.A1,"72 h, intracellular, amastigote",IC50,475 µM
CCOC(=O)C1=C(CN2CCCC2C(=O)Nc2ccc(B3OC(C)(C)C(C)(C)O3)cc2)NC(c2nccs2)=NC1c1ccc(F)cc1Br (stereo not drawn),Hepatitis B virus,"viral replication, inhibitor, qPCR",HepDES19,72 h,EC50,0.37 µM
COc1ccc(C=NNC(=S)Nc2cccnc2)cc1OC,Leishmania tropica,parasite growth,J774.A1,"72 h, intracellular, amastigote",IC50,> 1000 µM
COc1ccc(N=Nc2c(N)nn3c(-c4ccc(C)cc4)cc(-c4ccc(OCc5ccccc5)cc4)nc23)cc1,Saccharomyces cerevisiae,"microbial growth, broth dilution",ATCC9763,,MIC,31.3 µg/mL
O=[N+]([O-])C1=Cc2ccccc2OC1c1ccc(OCc2ccc(F)cc2)cc1 (stereo not drawn),Leishmania tropica,parasite growth,THP-1,"72 h, intracellular, amastigote",IC50,181 µg/mL
COc1ccc(N=Nc2c(N)nn3c(-c4ccco4)cc(-c4ccc(OCc5ccccc5)cc4)nc23)cc1,Saccharomyces cerevisiae,"microbial killing, broth dilution",ATCC9763,,MFC,125 µg/mL
Cc1ccc(COc2cccc(C3Oc4ccccc4C=C3[N+](=O)[O-])c2)cc1 (stereo not drawn),Leishmania tropica,parasite growth,THP-1,"72 h, intracellular, amastigote",IC50,162 µg/mL
C[C@@H]1[C@H](O)[C@@H](C)/C=C/C=C/C=C/C=C/C=C/C=C/C=C/[C@H](O[C@@H]2O[C@H](C)[C@@H](O)[C@H](N)[C@@H]2O)C[C@@H]2O[C@](O)(C[C@@H](O)C[C@@H](O)[C@H](O)CC[C@@H](O)C[C@@H](O)CC(=O)O[C@H]1C)C[C@H](O)[C@H]2C(=O)O,Leishmania tropica,parasite growth,J774.A1,"72 h, intracellular, amastigote",IC50,27.9 µM
Cc1ccc(C2Oc3ccccc3C=C2[N+](=O)[O-])cc1 (stereo not drawn),Leishmania tropica,parasite growth,THP-1,"72 h, intracellular, amastigote",IC50,164 µg/mL
CCOC(=O)C1=C(CN2CCC[C@@H]2C(=O)Nc2cccc(B(O)O)c2)NC(c2nccs2)=N[C@@H]1c1ccc(F)cc1Br,Hepatitis B virus,"viral replication, inhibitor, qPCR",HepDES19,72 h,EC50,2.6 µM
